EP2 mod: modulators of human EP2 prostaglandin E2 receptor; 260,000 tested, 0.83% active; induction, % at 25 µM; EP2-expressing cells, cAMP HTRF FRET, PGE2 co-stimulation; P43116;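 active = compounds whose cAMP rise, as percent of the full-agonist control response, exceeds 60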;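 note: rat C6 glioma line stably carrying human EP2 under a CMV promoter; the protocol text gives 20 µM as final concentration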
Target sequence (P43116 whole entry, looked up): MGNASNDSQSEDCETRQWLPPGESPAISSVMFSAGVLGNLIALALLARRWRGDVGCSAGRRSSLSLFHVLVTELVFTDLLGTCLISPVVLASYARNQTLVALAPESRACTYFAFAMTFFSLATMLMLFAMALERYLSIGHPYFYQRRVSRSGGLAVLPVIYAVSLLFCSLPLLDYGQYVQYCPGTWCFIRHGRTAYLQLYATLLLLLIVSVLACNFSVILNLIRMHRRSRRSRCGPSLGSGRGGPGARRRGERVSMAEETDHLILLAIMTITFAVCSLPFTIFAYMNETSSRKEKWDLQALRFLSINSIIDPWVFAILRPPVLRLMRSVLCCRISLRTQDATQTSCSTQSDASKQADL
CHO parental Ca: signal in parental CHO cells, OX1R antagonist counter-screen. AID 463079. parental CHO-K1, ATP-induced calcium, Fluo-8 fluorescence. inhibition, % at 5.6 µM. 330,000 tested, 0.63% active;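 active = inhibition above that plate's mean sample inhibition plus 3 SD, cut at about 26% in these data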
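Test system: untransfected parental CHO cell line; also added: ATP stimulus; dosing: 5.6 µM, single dose; signal: calcium-sensitive Fluo-8 fluorescence; measure: percent inhibition of ATP-evoked calcium rise, normalized to controls; benchmarks: low control ATP plus DMSO, high control DMSO only; replication: one well per compound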
OX1R antag-1: blocks the human orexin 1 receptor. O43613. CHO/OX1R cells, Fluo-8 calcium fluorescence, orexin A. inhibition, % at 5 µM. 330,000 tested, 0.43% active. AID 434989;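 active = inhibition above its plate's threshold, mean inhibition of all tested compounds on the plate plus 3 SD, cut at about 37% in these data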
OX1R antag-2: blocks the human orexin 1 receptor | O43613 | OX1R-expressing cells, FRET antagonist read-out | inhibition, % at 6.6 µM | 330,000 tested, 1.8% active | AID 485270; in the data active = inhibition mostly above about 38%, no sharp cut-off; inactive = mostly below about 40%
GPR7 antagonist: human neuropeptides B/W receptor 1 antagonism | P48145 | GPR7-expressing cells, fluorescence antagonist assay | inhibition, % at 4.4 µM | 290,000 tested, 1.1% active | AID 1861; in the data active = inhibition above about 16%, passing the limit was not always enough;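 note: cells stimulated with the agonist NPW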
Target sequence (P48145 whole entry, looked up): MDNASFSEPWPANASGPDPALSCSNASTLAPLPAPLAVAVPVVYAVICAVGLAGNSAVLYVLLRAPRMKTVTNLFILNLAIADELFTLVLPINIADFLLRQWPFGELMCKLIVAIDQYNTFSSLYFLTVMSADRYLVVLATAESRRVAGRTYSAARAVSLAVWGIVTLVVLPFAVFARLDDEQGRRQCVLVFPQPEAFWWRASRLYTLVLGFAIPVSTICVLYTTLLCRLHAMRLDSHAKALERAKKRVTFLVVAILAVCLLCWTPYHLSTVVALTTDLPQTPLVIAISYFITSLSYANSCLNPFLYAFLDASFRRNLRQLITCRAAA
PGE2 EP2 inh: EP2 receptor (human) inhibition | 260,000 tested, 0.52% active | AID 1422 | inhibition, % at 25 µM | C6 glioma cells expressing human EP2, cAMP TR-FRET; cells stimulated with saturating PGE2;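 active = percent inhibition above 40 after rounding to a whole number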;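 note: rat C6 glioma host cells with rolipram phosphodiesterase inhibitor present; the protocol text gives 20 µM as final concentration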
GPR7 antag conf: confirmation of human GPR7 antagonists; 2,400 tested, 52% active; GPR7-expressing cells, calcium fluorescence antagonist mode; inhibition, % at 4.4 µM; AID 1952; shares compounds with GPR7 antagonist; in the data active = inhibition above about 24%;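 note: stimulated with the GPR7 agonist NPW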
MCHR1 antagonist: antagonizes human MCHR1, a GPR7 antagonist counter-screen. shares compounds with GPR7 antagonist. MCHR1-expressing cells, fluorescence antagonist assay. inhibition, % at 4.4 µM. 2,400 tested, 62% active. AID 2148; in the data active = inhibition above about 22%
Numbers stand for hits; i = inactive; nt = not tested or not shown; ! = repeats disagree. A selection: hits, their analogues and other compounds. The true share with any hit is near 3.7%.

SMILES	EP2 mod	CHO parental Ca	OX1R antag-1	OX1R antag-2	GPR7 antagonist	PGE2 EP2 inh	GPR7 antag conf	MCHR1 antagonist
Cc1c(C(=O)NN)nn(-c2ccc(Cl)cc2)c(=O)c1C#N	i	i	i	i	i	i	nt	nt
CCCCNS(=O)(=O)c1ccc2nc(SCC(N)=O)[nH]c2c1	i	i	i	i	i	i	nt	nt
O=C1NC(=S)S/C1=C/c1ccc(OC(=O)c2ccco2)cc1	nt	i	i	i	27.9	nt	i	22.7
CCOc1cccc2sc(N(CCN(C)C)C(=O)/C=C/c3cccs3)nc12	nt	i	i	i	i	nt	nt	nt
CC1=NN(C(C#N)c2ccccc2)C(C)(C)C1 (stereo unspecified)	i	i	i	i	i	i	nt	nt
Cc1cc(C)c(NC(=O)Nc2ccccc2)c(C)n1	nt	i	i	i	nt	nt	nt	nt
Cc1n[nH]c(=S)c2nn(-c3ccccc3)c(C)c12	i	nt	nt	nt	i	nt	nt	nt
O=C(O)CCN1CCOCC1	i	i	i	i	i	i	nt	nt
CCOc1ccc([N+](=O)[O-])c(N)c1	i	i	i	i	28	i	i	i
Cc1nc(-c2cccc(NC(=O)c3ccc(-n4nccc4C)cc3)c2)cs1	nt	i	i	i	nt	nt	nt	nt
CC(NCc1ccc(OCc2ccc(Cl)cc2)cc1)C(O)c1ccccc1 (stereo unspecified)	i	i	i	i	27.3	i	58.2	80.9
CN(C)Cc1cc(C(=O)O)cc(CN(C)C)c1O	i	nt	nt	nt	nt	i	nt	nt
O=C(Nc1ccc(Cl)cc1)N[C@@H]1c2c(ccc3ccccc23)OC[C@@H]1CO	i	i	i	i	i	i	nt	nt
CC(C)Oc1ccc(/C=C(\C#N)C(=O)NC2CC2)cc1	nt	i	i	i	nt	nt	nt	nt
Cc1cccc(C(=O)NC(=S)NNC(=O)c2ccc(Cl)cc2)c1	i	64.4	74.7	i	32.0	i	57.6	50.5
CN1CCN(S(=O)(=O)c2cccc(C(=O)N(c3ccccn3)C3CCCCC3)c2)CC1	i	i	i	i	i	i	nt	nt
CCC(CC)C1C(C#N)=C(N)SC(N)=C1C#N	i	i	i	i	22	i	i	i
COc1cc(C2C(Oc3ccccc3C)C(=O)N2Cc2ccc(F)cc2)cc(OC)c1OC (stereo unspecified)	i	i	i	i	23	i	i	23
CCCC(=O)Nc1ccc2c(c1)Cc1ccccc1-2	nt	i	i	i	25	nt	i	24
CCOc1ccccc1NC(=O)c1ccccc1-c1ccccc1	nt	i	i	i	i	nt	nt	nt
CCCCN(C(=O)CSc1ncnc2sccc12)c1c(N)n(Cc2ccccc2)c(=O)[nH]c1=O	nt	i	i	i	nt	nt	nt	nt
COc1ccc(N=C/C=C2\C=C(c3ccccc3)OC(C)(C)O2)cc1	i	i	i	i	29	i	i	i
COc1ccc(/C(N)=N/OC(=O)c2ccc(C)c([N+](=O)[O-])c2)cc1OC	i	i	i	i	i	i	nt	nt
Cc1ccccc1NS(=O)(=O)c1cccc2nonc12	nt	i	i	i	i	nt	nt	nt
CCn1c(O)c(/C=C2\C=NN=C2c2ccccc2)sc1=S	i	i	i	i	i	i	nt	nt
SMILES	EP2 mod	CHO parental Ca	OX1R antag-1	OX1R antag-2	GPR7 antagonist	PGE2 EP2 inh	GPR7 antag conf	MCHR1 antagonist
CCc1ccc(NC(=O)CSc2ccc(-c3sc(C)nc3C)nn2)cc1	nt	i	i	i	31	nt	41	76
CCCOc1ccc(C(=O)NNC(=S)NC(=O)c2cccs2)cc1	nt	63.5	70.0	i	51.8	nt	41.8	36.8
COc1ccc(NS(=O)(=O)c2ccc3c(c2)CCCN3C(C)=O)cc1	nt	i	i	i	i	nt	nt	nt
CCN(CC(=O)Nc1cccc(C#N)c1)CC(=O)Nc1cccc(OC)c1	i	i	i	i	27	i	30	i
CCCCN(C)C1=CC2=CC(=C(C#N)C#N)CCC2CC1 (stereo unspecified)	i	101	106	i	75	i	103	110
Cc1ccc(S(=O)(=O)N2C[C@@H]3[C@H]4CC[C@H](C4)[C@@H]3[C@@H](C)[C@@H]2c2ccco2)cc1	nt	i	i	i	nt	nt	nt	nt
CCCCC(O)(CCCC)C(=O)NN(C(=O)OCC)c1ccccc1	i	i	i	i	32	i	35	27
O=[N+]([O-])c1ccc(N2CCN(Cc3ccccc3)CC2)nc1	i	i	i	i	22	i	27	i
COc1ccc(C(=O)CSc2nc3ccc(C)cc3[nH]2)cc1	i	nt	nt	nt	nt	i	nt	nt
O=C(O)c1ccccc1-c1ccccc1C(=O)c1ccccc1	i	nt	nt	nt	nt	i	nt	nt
Cc1ccc2[nH]c3c(c2c1)CCc1cn[nH]c1-3	i	i	i	i	23	nt	i	24
CCc1ccc(CN2CCC(n3nccc3NC(=O)c3ccccc3C)CC2)cc1	nt	i	i	i	27	nt	i	26
CCOC(=O)c1oc2cccc(OC(C)=O)c2c1C	i	i	i	i	i	i	nt	nt
COc1ccc2[nH]c3c4c(ccc3c2c1)C(=O)C=CC4=O	i	nt	nt	nt	23	i	62	80
CCN(CC)C1=CC2=CC(=C(C#N)C#N)CCC2CC1 (stereo unspecified)	i	99	107	i	58	i	91	105
O=[N+]([O-])c1cc(S(=O)(=O)N2CCCCCC2)ccc1Cl	i	nt	nt	nt	39	i	63	i
Cc1cccc(N(CC(=O)Nc2ccccc2F)S(C)(=O)=O)c1	i	i	i	i	26.9	i	i	i
Cc1cc(OCC(=O)Nc2ccncc2)cc(C)c1Cl	nt	43.9	52.9	i	28.8	nt	36.4	59.9
O=C(CSc1ccc(-c2ccc(F)cc2)nn1)N1CCOCC1	i	i	i	i	i	i	nt	nt
COCCn1c(=O)[nH]c2cc(C(=O)N3CCn4c(nnc4C4CC4)C3)ccc21	i	nt	nt	nt	nt	nt	nt	nt
O=c1cc(-c2ccsc2)oc2ccccc12	nt	i	i	i	nt	nt	nt	nt
CCCCCCCCC[n+]1cccc2c3ccccc3ccc21	i	86	94	i	75	i	80	80
O=[N+]([O-])c1ccc(N2CCN(Cc3cccc([N+](=O)[O-])c3)CC2)cc1	nt	i	i	i	37	nt	56	63
CCOC(=O)N1CCN(C(=S)NC(C)(C)C)CC1	i	i	i	i	21.2	i	i	i
CCC(C)NCCOCCOc1ccc(Cl)cc1Br (stereo unspecified)	i	i	i	i	47	i	i	i
COc1ccccc1-c1ccc(SCc2ccc([N+](=O)[O-])cc2)nn1	i	i	i	i	i	i	nt	nt
CCCNC(=O)c1nnsc1S(=O)(=O)c1ccc(Cl)cc1	i	nt	nt	nt	35	i	79	102

From PubChem
